Published values from different studies.
Compare with care: the assays were run in different laboratories.
CTSL: Procathepsin L (CTSL, Homo sapiens, UniProt P07711)

With `COc1cc(-c2cncc3c2CN(C)Cc2cc(N4CCNCC4)ccc2-3)cc(OC)c1OC` the remaining activity was 104% (Tau-tubulin kinase 2 (TTBK2, Homo sapiens, UniProt Q6IQ55); enzyme activity, inhibitor; 1 µM).
`O=C1/C(=C/c2ccc(O)c(O)c2)COc2cc(O)ccc21` has a remaining activity of 26.7% (CTSL; enzyme activity, inhibitor; 100 µM).
For `C=CC(=O)N1CCC(COCC(=O)N2CCN(c3nc(-c4cnc(N)nc4C(F)F)nc(N4CCOC[C@@H]4C)n3)CC2)CC1`, the remaining binding was 100% (Ephrin type-B receptor 1 (EPHB1, Homo sapiens, UniProt P54762); binding, competition with immobilised ligand; 1 µM).
`CC(C)=CCC(O)C1=CC(=O)c2c(O)ccc(O)c2C1=O` (stereo not shown) gave a remaining activity of 113% (CTSL; enzyme activity, inhibitor; 100 µM).
The inhibition of `Oc1ncnc2[nH]ncc12` is reported as 100% (Xanthine dehydrogenase/oxidase (XDH, Bos taurus, UniProt P80457); enzyme activity, inhibitor, absorbance; 53 µg/mL).
The remaining activity of `C=CC(C)(C)c1cc(/C=C/C(=O)c2ccc(O)cc2)c(OC)cc1O` is reported as 95.1% (CTSL; enzyme activity, inhibitor; 100 µM).
`Nc1ncnc2c1ncn2[C@@H]1O[C@H](COP(=O)(O)OP(=O)(O)OP(=O)(O)OP(=O)(O)OP(=O)(O)OC[C@H]2O[C@@H](n3cnc4c(N)ncnc43)[C@H](O)[C@@H]2O)[C@@H](O)[C@H]1O` gave a Km of 26 µM (Oxidized purine nucleoside triphosphate hydrolase (NUDT1, Homo sapiens, UniProt P36639); enzyme activity, substrate).
`CNc1ncc2c(/C=C/C(=O)N3CCC(OC)CC3)nn(Cc3cccc(C(F)(F)F)c3)c2n1` has a remaining activity of 84% (Tyrosine-protein kinase Blk (BLK, Homo sapiens, UniProt P51451); enzyme activity, inhibitor, radiometric; 1 µM).
`Cc1cc([C@@H](C)Nc2ccccc2C(=O)O)c2nc(N3CCC(F)(F)CC3)c(C#N)c(=O)n2c1` gave a remaining binding of 92% (Serine/threonine-protein kinase STK11 (STK11, Homo sapiens, UniProt Q15831); binding, competition with immobilised ligand; 1 µM).
`N=c1c[n+](N2CCOCC2)[n-]o1` gave a KI (inactivation) of 27 µM (NAD-dependent protein deacetylase sirtuin-1 (SIRT1, Homo sapiens, UniProt Q96EB6); enzyme activity, inhibitor).
